# B1: Tyrosine-protein phosphatase non-receptor type 1 (Homo sapiens), P18031 (protein)
# chain: MEMEKEFEQIDKSGSWAAIYQDIRHEASDFPCRVAKLPKNKNRNRYRDVSPFDHSRIKLHQEDNDYINASLIKMEEAQRSYILTQGPLPNTCGHFWEMVWEQKSRGVVMLNRVMEKGSLKCAQYWPQKEEKEMIFEDTNLKLTLISEDIKSYYTVRQLELENLTTQETREILHFHYTTWPDFGVPESPASFLNFLFKVRESGSLSPEHGPVVVHCSAGIGRSGTFCLADTCLLLMDKRKDPSSVDIKKVLLEMRKFRMGLIQTADQLRFSYLAVIEGAKFIMGDSSVQDQWKELSHEDLEPPPEHIPPPPRPPKRILEPHNGKCREFFPNHQWVKEETQEDKDCPIKEEKGSPLNAAPYGIESMSQDTEVRSRVVGGSLRGAQAASPAKGEPSLPEKDEDHALSYWKPFLVNMCVATVLTAGAYLCYRFLFNSNT
# Columns and labels:
# [1] = substrate: CC(C)[C@H](NC(=O)[C@H](CC(=O)O)NC(=O)[C@H](CCC(=O)O)NC(=O)[C@H](CC(N)=O)NC(=O)[C@@H](N)CC(=O)O)C(=O)N1CCC[C@@H]1C(=O)N[C@@H](Cc1ccc(O)cc1)C(=O)N[C@H](C(=O)N[C@@H](Cc1ccccc1)C(=O)N[C@@H](CCCCN)C(=O)N[C@H](C(=O)N1CCC[C@H]1C(=O)O)[C@@H](C)O)[C@@H](C)O; test: (§1) Substrate activity at recombinant human N-terminal His-tagged PTP1B (1 to 321 residues) expressed in Escherichia coli BL21(DE3) cells assessed as inorganic phosphate release after 30 mins by spectrophotometric method
# Procedure, shortened: (§2)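 Synthetic phosphotyrosine peptides (N-acetylated, C-terminal amide, HPLC-purified) were incubated in vitro with purified PTP1B, and the released inorganic phosphate was detected with the EnzChek phosphate assay kit.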
# [2] = substrate: NCCCC[C@H](NC(=O)[C@H](CCCCN)NC(=O)[C@@H]1CCCN1C(=O)[C@H](Cc1ccc(O)cc1)NC(=O)[C@H]1CCCN1C(=O)[C@H](CCCCN)NC(=O)[C@H](CCCCN)NC(=O)[C@H](CCCCN)NC(=O)[C@@H](N)CCCCN)C(=O)O; test: as §1; procedure, shortened: as §2
# [3] = substrate: CC[C@H](C)[C@H](NC(=O)[C@H](CC(=O)O)NC(=O)[C@H](CCC(=O)O)NC(=O)[C@H](CCC(=O)O)NC(=O)[C@@H](N)CCC(=O)O)C(=O)N1CCC[C@@H]1C(=O)N[C@@H](Cc1ccc(O)cc1)C(=O)N[C@@H](CCC(=O)O)C(=O)N[C@H](C(=O)N[C@@H](CC(C)C)C(=O)N1CCC[C@H]1C(=O)N[C@@H](CC(=O)O)C(=O)O)C(C)C; test: as §1; procedure, shortened: as §2
# [4] = substrate: C[C@@H](O)[C@H](NC(=O)[C@@H](N)CO)C(=O)N[C@@H](CCC(=O)O)C(=O)N1CCC[C@H]1C(=O)N[C@@H](CCC(N)=O)C(=O)N1CCC[C@@H]1C(=O)N[C@@H](Cc1ccc(O)cc1)C(=O)N[C@@H](CCC(N)=O)C(=O)N1CCC[C@H]1C(=O)NCC(=O)N[C@@H](CCC(=O)O)C(=O)N[C@@H](CC(N)=O)C(=O)O; test: as §1; procedure, shortened: as §2
# [5] = substrate: CC[C@H](C)[C@H](N)C(=O)N[C@@H](CCC(=O)O)C(=O)N[C@@H](CC(=O)O)C(=O)N1CCC[C@H]1C(=O)N1CCC[C@@H]1C(=O)N[C@@H](Cc1ccc(O)cc1)C(=O)N1CCC[C@@H]1C(=O)N[C@@H](Cc1ccc(O)cc1)C(=O)NCC(=O)N[C@@H](CC(N)=O)C(=O)N[C@@H](CC(=O)O)C(=O)N[C@@H](CO)C(=O)N[C@@H](CC(=O)O)C(=O)O; test: as §1; procedure, shortened: as §2
# [6] = substrate: CC[C@H](C)[C@H](NC(=O)[C@@H]1CCCN1C(=O)[C@H](CO)NC(=O)[C@H](CCCCN)NC(=O)[C@H](Cc1ccc(O)cc1)NC(=O)[C@H]1CCCN1C(=O)[C@@H](NC(=O)[C@@H]1CCCN1C(=O)[C@H](CC(N)=O)NC(=O)[C@H](CCC(=O)O)NC(=O)[C@@H](N)CCC(N)=O)[C@@H](C)CC)C(=O)N[C@@H](CC(N)=O)C(=O)O; test: as §1; procedure, shortened: as §2
# [7] = substrate: CC[C@H](C)[C@H](NC(=O)[C@@H]1CCCN1C(=O)[C@H](CCC(=O)O)NC(=O)[C@H](C)NC(=O)[C@H](Cc1ccc(O)cc1)NC(=O)[C@H]1CCCN1C(=O)[C@H](CC(N)=O)NC(=O)[C@H](CC(=O)O)NC(=O)[C@H](CO)NC(=O)[C@@H]1CCCN1C(=O)[C@@H](N)CC(=O)O)C(=O)N[C@@H](CC(=O)O)C(=O)O; test: as §1; procedure, shortened: as §2
# [8] = substrate: CC(C)C[C@@H](N)C(=O)NCC(=O)N[C@@H](CO)C(=O)N[C@@H](CCCNC(=N)N)C(=O)N[C@@H](C)C(=O)N1CCC[C@@H]1C(=O)N[C@H](Cc1ccc(O)cc1)C(=O)N1CCC[C@H]1C(=O)N[C@@H](Cc1cnc[nH]1)C(=O)N[C@H](Cc1ccccc1)C(=O)N[C@H](CS)C(=O)N[C@H](C)C(=O)O; test: as §1; procedure, shortened: as §2
# [9] = substrate: CC(C)[C@H](NC(=O)[C@@H](CCCCN)NC(=O)[C@@H](Cc1ccc(O)cc1)NC(=O)[C@H]1CCCN1C(=O)[C@H](Cc1ccc(O)cc1)NC(=O)[C@H]1CCCN1C(=O)[C@H](CCC(=O)O)NC(=O)[C@H](N)CCCCN)C(=O)N[C@H](CCCCN)C(=O)O; test: Substrate activity at PTP1B (unknown origin); conditions: Homo sapiens; procedure, shortened: as §2
# [10] = substrate: NCCCC[C@H](NC(=O)[C@H](CCCCN)NC(=O)[C@@H]1CCCN1C(=O)[C@H](Cc1ccc(O)cc1)NC(=O)[C@H]1CCCN1C(=O)[C@H](CCCCN)NC(=O)[C@H](CCCCN)NC(=O)[C@H](CCCCN)NC(=O)[C@@H](N)CCCCN)C(=O)O; test: Ratio of Kcat to Km for recombinant human N-terminal His-tagged PTP1B (1 to 321 residues) expressed in Escherichia coli BL21(DE3) cells
protein,measurement,setting,value
B1,Km,[1],17.1 µM
same,Km,[2],Not Active
same,Km,[3],14.7 µM
same,Km,[4],29.1 µM
same,Km,[5],20.1 µM
same,Km,[6],21.7 µM
same,Km,[7],28.5 µM
same,Km,[8],> 300 µM
same,Km,[9],12.7 µM
same,kcat/Km,[10],Not Active

# Reference: ChEMBL document CHEMBL3813641, “Prediction and verification of novel peptide targets of protein tyrosine phosphatase 1B” (Bioorg Med Chem, 2016)
